Source: PubChem BioAssay
Wee1 stabilizer – blocks degradation of human Wee1 kinase; P30291; HeLa Luc-Wee1K328M stability, luciferase luminescence; 100% = proteasome inhibitor MG132 effect; reporter increase, % at 5 µM; actives 1.2% (n = 220,000); AID 1321;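 active means activation above the mean of all tested compounds plus 3 SD, set per screening run, cut at about 8.8% in these data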;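 further: cells exposed to compound for 20 h before luminescence read; 0% = DMSO alone and 100% = MG132 at 30 µM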
p97 ATPase inh – inhibitors of human p97 ATPase; recombinant p97 ATPase, Kinase-Glo ATP luminescence, 3 h; P55072; inhibition, % at 8 µM; actives 0.42% (n = 220,000); in the data active means inhibition above about 15%;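 further: 0% = DMSO vehicle and 100% = wells lacking enzyme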
Target sequence (P55072 whole entry, looked up): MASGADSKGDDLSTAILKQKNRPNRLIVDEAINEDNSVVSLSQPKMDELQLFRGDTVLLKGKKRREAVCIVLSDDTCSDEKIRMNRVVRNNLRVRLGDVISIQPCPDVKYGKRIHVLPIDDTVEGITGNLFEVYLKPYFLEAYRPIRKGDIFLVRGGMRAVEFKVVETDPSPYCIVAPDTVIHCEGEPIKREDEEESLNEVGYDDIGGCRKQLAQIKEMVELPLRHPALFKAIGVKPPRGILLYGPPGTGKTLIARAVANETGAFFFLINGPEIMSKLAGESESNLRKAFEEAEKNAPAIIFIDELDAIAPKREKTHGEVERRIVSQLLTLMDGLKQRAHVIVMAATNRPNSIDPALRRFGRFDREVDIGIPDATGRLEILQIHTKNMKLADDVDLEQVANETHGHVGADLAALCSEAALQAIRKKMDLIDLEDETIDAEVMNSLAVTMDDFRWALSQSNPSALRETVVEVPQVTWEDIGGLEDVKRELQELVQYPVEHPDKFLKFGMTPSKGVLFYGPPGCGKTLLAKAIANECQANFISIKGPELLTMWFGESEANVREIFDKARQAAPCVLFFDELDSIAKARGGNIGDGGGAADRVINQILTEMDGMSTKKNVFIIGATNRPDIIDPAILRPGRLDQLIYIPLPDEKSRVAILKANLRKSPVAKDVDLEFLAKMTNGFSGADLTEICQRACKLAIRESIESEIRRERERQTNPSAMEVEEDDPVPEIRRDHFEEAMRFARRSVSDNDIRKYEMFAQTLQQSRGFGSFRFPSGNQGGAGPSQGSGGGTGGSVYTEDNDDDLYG
APP 5'UTR act – APP 5'UTR luciferase reporter activation. SH-SY5Y APP 5'UTR luciferase reporter, luminescence; zero percent = DMSO vehicle wells. activation, % at 2 µM. actives 1% (n = 190,000);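 active means activation above a set limit, based on mean plus 3 SD of controls, cut at about 140% in these data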
STAT1 activator – activators of IFN-gamma induced STAT1 signaling; NIH 3T3 STAT1-luciferase reporter, luminescence; 100% = IFN-gamma alone, no compound; activation (% of control), % at 5.5 µM; actives 2.6% (n = 200,000); AID 932;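 active means activation above the screen-wide mean activation plus 3 SD, cut at about 130% in these data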;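 further: raw ratio to IFN-gamma control signal so 100% means no change and 0% no light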
MDM2 E3 inh – blocks human Mdm2 ubiquitin ligase activity | Q00987 | cell-based MDM2 ubiquitination luciferase reporter, 2 h; 0 = plate control, 100 = twice control, blank-subtracted | signal enhancement, % at 5 µM | actives 0.11% (n = 210,000);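 active means signal enhancement of 30% or more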;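 further: luminescence tracks abundance of the self-degrading MDM2-luciferase fusion protein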
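Material: Stable MDM2–luciferase fusion reporter cells | Amount: 2000 cells seeded into each well | Dosing: One concentration, 5 µM, with 0.2% DMSO | Incubation: 4 h cell settling then 2 h compound exposure, 37 °C | Measured by: Luciferase luminescence | Read-out basis: % enhancement relative to plate controls after blank subtraction | Benchmarks: Control and blank well means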
NF-kB neuron act – compounds increasing NF-kB expression in human neuronal cells; NF-kB reporter expression; hits give high values; AID 1239; actives 1.6% (n = 190,000); fold change at 12.5 µM; in the data active means fold change above about 3.3
Active calls of the source: *; . = not tested or not shown. This is a sample that favours compounds with a hit; in the whole collection about 4.6% have one here.

SMILES | Wee1 stabilizer | p97 ATPase inh | APP 5'UTR act | STAT1 activator | MDM2 E3 inh | NF-kB neuron act
CSc1nc2sc(-c3ccccc3)cc2c(=O)n1N | 0 | -7 | 2 | 138* | 9 | 2
O=C(Nc1ccc(N2CCOCC2)c(Cl)c1)c1c(F)c(F)c(F)c(F)c1F | 0 | -1 | 6 | 108 | -6 | 0.78
O=C(c1ccccc1)c1ccc(N2CCNCC2)cc1 | -2 | 1 | 7 | 120 | -6 | 1.5
Cn1nnnc1NCc1cccc(Cl)c1Cl | -2 | 5 | 8 | 96 | -8 | 0.86
Cc1ccc(NC(=O)c2ccc(OC(=O)COc3ccc(Cl)c(C)c3)cc2)cc1 | -3 | -4 | 132 | 140* | -3 | 1.9
COc1ccc(C(=O)c2nccc3ccccc23)cc1 | 10* | 7 | -3 | 120 | -5 | 0.98
Cc1cc2ncc(-c3ccc(Cl)cc3)cn2n1 | -4 | 1 | 188* | 136* | -16 | 4.9*
COCc1ccc(C(=O)N2CCCC(CCC(=O)NCc3ccccc3F)C2)o1 (stereo not drawn) | 0 | 3 | -8 | 97 | -20 | 1.2
CC(C)c1ccc(/C=C/C(=O)NC2=NCCS2)cc1 | -2 | 6 | 222* | 95 | -67 | 3.1
Cc1ccc(C)c(NC(=S)Nc2ncccc2C)c1 | -2 | 0 | 36 | 132* | 0 | 1.7
CC(C)(CCl)C(=O)Nc1ccnc(-c2ccncc2)n1 | 6 | -2 | -13 | 105 | -15 | 0.89
Cc1ccc(C(=O)Cn2cnc3ccccc3c2=O)cc1C | 0 | 0 | 28 | 138* | -1 | 3.3*
O=C(Nc1ccc(Cl)cc1)C1CC2CCCC(C1)C2=O (stereo not drawn) | 3 | -4 | 45 | 88 | 0 | 1.4
CCCCC(=O)Nc1ccc(NC(=S)NC(=O)CC)cc1OC | 2 | 3 | 12 | 107 | -6 | 0.96
COc1ccc(NC(C)=O)c(C)c1 | 5 | 5 | 4 | 98 | -12 | 1.1
Cn1c(SCc2ccccc2Cl)nc2ccccc21 | -1 | -2 | 114 | 141* | -10 | 1.1
COc1ccc(C(=O)NC(NC(=O)c2ccc(OC)c(OC)c2)c2ccccc2F)cc1OC | 9.9* | -1 | -5 | 93 | 2 | 1.2
Cc1cc(F)ccc1S(=O)(=O)Nc1ccccc1C(=O)NCc1cccnc1 | -2 | -6 | -1 | 96 | -91 | 1.1
CC(NC(=S)Nc1ccccc1Cl)C(c1ccccc1)N1CCOCC1 (stereo not drawn) | 9.2* | 3 | 8 | 104 | -14 | 0.98
N#C/C(=C\c1cc([N+](=O)[O-])ccc1Cl)C(N)=O | 2 | 6 | -20 | 90 | 9 | 0.99
Cc1ccc(/C=N/NC(=O)c2csc3c2CCCC3)cc1 | 8 | 0 | -90 | 119 | 2 | 3.8*
Cc1cc(NC(=O)/C=C/c2ccccc2Cl)no1 | 6 | 5 | 83 | 135* | -2 | 2
FC(F)(F)Oc1ccc(Nc2nc3ccccc3o2)cc1 | -2 | -4 | 77 | 134* | -16 | 1.9
COC(=O)c1ccc(NC(=S)NC2c3ccccc3CC2O)cc1 (stereo not drawn) | -1 | -4 | 4 | 99 | -12 | 4*
Cc1ccnc(NC(=O)Nc2ccc3c(c2)OCO3)c1 | 8 | 4 | 144* | 146* | 5 | 4.9*
SMILES | Wee1 stabilizer | p97 ATPase inh | APP 5'UTR act | STAT1 activator | MDM2 E3 inh | NF-kB neuron act
Oc1ccc(Nc2nc(-c3cccs3)cs2)cc1 | 6 | 14 | 14 | 91 | 4 | 1.1
O=C(Nc1ccc2c(c1)OCO2)Nc1ccc(Br)cn1 | 1 | 4 | 18 | 149* | -4 | 2.1
CC(C)CC(N)C(=O)OCc1ccc([N+](=O)[O-])cc1 (stereo not drawn) | -2 | -6 | . | . | -3 | .
COc1ccc(NC(=O)c2cccnc2)c([N+](=O)[O-])c1 | 1 | 1 | -21 | 97 | -12 | 1.3
Fc1cccc(C2NN=C(c3ccccc3)S2)c1 (stereo not drawn) | -3 | -5 | 182* | 163* | -38 | 9*
CCOC(=O)N1CCC(=NNc2nc3ccccc3s2)CC1 | 6 | 1 | . | . | -21 | .
O=C(COC(=O)COc1ccccc1[N+](=O)[O-])NC1CCCC1 | 10* | 6 | . | 99 | -9 | 1.1
c1ccc2c(c1)nnn1c3ccccc3nc21 | -2 | -9 | 147* | 146* | -24 | 5.3*
Cc1c(NC(=O)C(C)OC(=O)C23CC4CC(CC(Br)(C4)C2)C3)c(=O)n(-c2ccccc2)n1C (stereo not drawn) | -3 | 2 | 5 | 99 | 0 | 1.2
COc1ccc(/C(C)=N/N2C(=O)c3ccccc3NC2c2ccc(O)c(OC)c2)cc1 (stereo not drawn) | -1 | 4 | 26 | 112 | 7 | 1.4
Cc1cc(C)c2c(SC(C)C)nc(N)nc2n1 | 0 | 2 | . | . | . | .
O=C(N/N=C/c1ccncc1)NC12CC3CC(CC(C3)C1)C2 | 3 | -5 | . | . | -6 | .
CN(C1CCCCC1)S(=O)(=O)c1ccc2[nH]c(=O)oc2c1 | 2 | 2 | . | . | -10 | .
NC(=S)N/N=C/c1cn(-c2ccccc2)nc1-c1cccnc1 | 2 | -15 | . | . | -13 | .
Cc1cc(C)cc(N=C2NC(=O)/C(=C/c3cccs3)S2)c1 | -1 | 0 | 13 | 101 | 4 | 1
COc1ccc(CNC(=O)CCS(=O)(=O)Cc2cccc(Cl)c2)c(OC)c1 | 2 | -3 | 16 | 93 | -46 | 1.1
COc1ccc(C2C(C#N)=C(N)Oc3cc(C)[nH]c(=O)c32)cc1OC (stereo not drawn) | -3 | 5 | . | . | -6 | .
COc1cc(Cl)c(C)cc1NC(=O)COC(=O)C(NS(=O)(=O)c1ccc(Cl)cc1)C(C)O (stereo not drawn) | 2 | -6 | -3 | 99 | -15 | 0.96
N/C(=N\OC(=O)c1cccnc1)c1ccccc1Cl | -1 | -1 | 12 | 131* | -12 | 1.6
Cc1ccccc1NC(=S)c1nc2ccccc2[nH]1 | 0 | 0 | -12 | 123 | -14 | 1.9
O=C(CCCO)N/N=C/c1ccccc1[N+](=O)[O-] | -1 | -6 | -7 | 91 | 7 | 1.1
c1ccc2c(-c3nc(-c4ccncc4)no3)cccc2c1 | 1 | -5 | 36 | 129* | -17 | 2.2
CCc1nc(NC(C)(C)C)c2cnn(-c3ccccc3)c2n1 | -1 | -1 | . | . | -5 | .
CC(=O)C1=C(O)C(=O)N(C)C1c1ccccc1[N+](=O)[O-] (stereo not drawn) | -2 | -3 | . | . | -11 | .
O=C(Cc1sc(Nc2ccccc2)nc1-c1ccccc1)NCc1ccccn1 | 9.1* | 5 | 8 | 130* | -11 | 1.4
CCc1ccc(NC(=O)c2cnn(-c3ccccc3)c2C2CCNCC2)cc1 | -1 | 3 | 13 | 107 | -27 | 0.82
CCCC(=O)Nc1sc(C(=O)Nc2cccc(N)c2)c(C)c1C(=O)OC | -2 | 3 | 33 | 123 | -9 | 1.7
O=C(CN1C(=O)C(=O)N(Cc2ccco2)C1=O)NC1CCCCC1 | 9 | 8 | 22 | 102 | -11 | 0.94
Cc1ccsc1C(=O)NNC(=O)C1CCCCC1C(=O)O (stereo not drawn) | 0 | -6 | 97 | 129* | -13 | 1.4
COc1ccc(-c2cc(-c3ccccc3)c(C#N)c(S(C)(=O)=O)n2)cc1 | -1 | 2 | 10 | 107 | -4 | 6.3*
